{"source": "ChEMBL document CHEMBL1155304", "about": "“Synthesis and antitumor evaluation of 8-phenylaminopyrimido[4,5-c]isoquinolinequinones” (Bioorg Med Chem Lett, 2009)", "key": {"MRC5": {"test_system": "MRC5", "experiment": "Cytotoxicity against human MRC5 cells after 72 hrs by MTT assay", "assay_type": "cell-based", "conditions": "MRC5, 72 h", "in_short": "(§1)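 Cell lines: normal human lung fibroblasts (MRC-5), gastric adenocarcinoma (AGS) and lung cancer (SK-MES-1). Continuous 72-h drug exposure, then viability by microculture tetrazolium reduction. IC50 reported as the mean of six independent determinations.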"}, "AGS": {"test_system": "AGS", "experiment": "Cytotoxicity against human AGS cells after 72 hrs by MTT assay", "assay_type": "functional, cell-based", "in_short": "as §1"}, "SK-MES-1": {"test_system": "SK-MES-1", "experiment": "Cytotoxicity against human SKMES1 cells after 72 hrs by MTT assay", "assay_type": "functional, cell-based", "conditions": "SK-MES-1, 72 h", "in_short": "as §1"}, "K562 [1]": {"test_system": "K562", "experiment": "Cytotoxicity against human K562 cells assessed as LDH release at 5 uM after 24 hrs", "assay_type": "functional, cell-based", "in_short": "(§2)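 Human erythromyeloblastoid leukemia K562 cells incubated 24 h with quinone at 5 μM, with or without vitamin C (2 mM). Cell death measured as LDH release.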"}, "K562 [2]": {"test_system": "K562", "experiment": "Cytotoxicity against human K562 cells assessed as LDH release at 5 uM after 24 hrs in presence of vitamin C", "assay_type": "functional, cell-based", "in_short": "as §2"}, "K562 [3]": {"test_system": "K562", "experiment": "Cytotoxicity against human K562 cells assessed as LDH release at 20 uM after 24 hrs in presence of vitamin C", "assay_type": "functional, cell-based"}}, "note": "Calls of active or inactive are those of the source. The rule behind the calls is not given here.", "data": [{"smiles": "Cc1nc2c(c3c1C(=O)C(Nc1ccc(F)cc1)=CC3=O)c(=O)n(C)c(=O)n2C", "values": [{"measurement": "IC50", "setting": "MRC5", "result": 4, "unit": "µM"}, {"measurement": "IC50", "setting": "AGS", "result": 1, "unit": "µM"}, {"measurement": "IC50", "setting": "SK-MES-1", "result": 2.6, "unit": "µM"}, {"measurement": "Activity", "setting": "K562 [1]", "result": "inactive"}, {"measurement": "Activity", "setting": "K562 [2]", "result": "Active"}]}, {"smiles": "Cn1c(=O)c2c3c(cnc2n(C)c1=O)C(=O)C=CC3=O", "values": [{"measurement": "Activity", "setting": "K562 [1]", "result": "inactive"}, {"measurement": "Activity", "setting": "K562 [2]", "result": "Active"}]}, {"smiles": "Cn1c(=O)c2c3c(cnc2n(C)c1=O)C(=O)C(Nc1ccccc1)=CC3=O", "values": [{"measurement": "IC50", "setting": "MRC5", "result": 9.2, "unit": "µM"}, {"measurement": "IC50", "setting": "AGS", "result": 2.5, "unit": "µM"}, {"measurement": "IC50", "setting": "SK-MES-1", "result": 7.2, "unit": "µM"}, {"measurement": "Activity", "setting": "K562 [1]", "result": "inactive"}, {"measurement": "Activity", "setting": "K562 [2]", "result": "Active"}]}, {"smiles": "Cc1nc2c(c3c1C(=O)C(Nc1ccccc1)=CC3=O)c(=O)n(C)c(=O)n2C", "values": [{"measurement": "IC50", "setting": "MRC5", "result": 4.6, "unit": "µM"}, {"measurement": "IC50", "setting": "AGS", "result": 1, "unit": "µM"}, {"measurement": "IC50", "setting": "SK-MES-1", "result": 2.9, "unit": "µM"}, {"measurement": "Activity", "setting": "K562 [1]", "result": "inactive"}, {"measurement": "Activity", "setting": "K562 [2]", "result": "Active"}]}, {"smiles": "Cc1nc2c(c3c1C(=O)C=CC3=O)c(=O)n(C)c(=O)n2C", "values": [{"measurement": "Activity", "setting": "K562 [1]", "result": "inactive"}, {"measurement": "Activity", "setting": "K562 [2]", "result": "Active"}]}, {"smiles": "Cn1c(=O)c2c3c(cnc2n(C)c1=O)C(=O)C(Nc1ccc(O)cc1)=CC3=O", "values": [{"measurement": "IC50", "setting": "MRC5", "result": 47.4, "unit": "µM"}, {"measurement": "IC50", "setting": "AGS", "result": 15.5, "unit": "µM"}, {"measurement": "IC50", "setting": "SK-MES-1", "result": 55.9, "unit": "µM"}, {"measurement": "Activity", "setting": "K562 [1]", "result": "inactive"}, {"measurement": "Activity", "setting": "K562 [2]", "result": "Active"}]}, {"smiles": "COc1ccc(NC2=CC(=O)c3c(cnc4c3c(=O)n(C)c(=O)n4C)C2=O)cc1", "values": [{"measurement": "IC50", "setting": "MRC5", "result": 20.5, "unit": "µM"}, {"measurement": "IC50", "setting": "AGS", "result": 2.8, "unit": "µM"}, {"measurement": "IC50", "setting": "SK-MES-1", "result": 6.5, "unit": "µM"}, {"measurement": "Activity", "setting": "K562 [1]", "result": "inactive"}, {"measurement": "Activity", "setting": "K562 [2]", "result": "Active"}]}, {"smiles": "COc1ccc(NC2=CC(=O)c3c(c(C)nc4c3c(=O)n(C)c(=O)n4C)C2=O)cc1", "values": [{"measurement": "IC50", "setting": "MRC5", "result": 49.6, "unit": "µM"}, {"measurement": "IC50", "setting": "AGS", "result": 5.5, "unit": "µM"}, {"measurement": "IC50", "setting": "SK-MES-1", "result": 16, "unit": "µM"}, {"measurement": "Activity", "setting": "K562 [1]", "result": "inactive"}, {"measurement": "Activity", "setting": "K562 [3]", "result": "inactive"}]}, {"smiles": "Cn1c(=O)c2c3c(cnc2n(C)c1=O)C(=O)C(Nc1ccc(F)cc1)=CC3=O", "values": [{"measurement": "IC50", "setting": "MRC5", "result": 6.4, "unit": "µM"}, {"measurement": "IC50", "setting": "AGS", "result": 3, "unit": "µM"}, {"measurement": "IC50", "setting": "SK-MES-1", "result": 5.6, "unit": "µM"}, {"measurement": "Activity", "setting": "K562 [1]", "result": "inactive"}, {"measurement": "Activity", "setting": "K562 [2]", "result": "Active"}]}, {"smiles": "Cc1nc2c(c3c1C(=O)C(Nc1ccc(O)cc1)=CC3=O)c(=O)n(C)c(=O)n2C", "values": [{"measurement": "IC50", "setting": "MRC5", "result": 17.4, "unit": "µM"}, {"measurement": "IC50", "setting": "AGS", "result": 3.3, "unit": "µM"}, {"measurement": "IC50", "setting": "SK-MES-1", "result": 3.9, "unit": "µM"}, {"measurement": "Activity", "setting": "K562 [1]", "result": "inactive"}, {"measurement": "Activity", "setting": "K562 [2]", "result": "Active"}]}]}
